The test system of data set [1] is mice. The following applies: cited from earlier work.
The test system of data set [2] is α1*-, α3β4*-, α4β2-, or α4β4-nAChR. It is filed as cell-based, human. The settings on record: highest concentration tested 100 μM.
Data set [3] addresses human NE transporters [h(NET)] (Homo sapiens, UniProt P23975). The data set is described as follows: Inhibition of [3H]norepinephrine uptake in HEK293 cells expressing hNET. It is filed as cell-based. The following applies: ratio of IC50 values.
Data set [4] addresses α4β2-nAChR (Homo sapiens, UniProt P17787+P43681). The data set is described as follows: 86Rb+ efflux assay, antagonism of carbamylcholine response, SH-EP1-hα4β2 cells. It is filed as cell-based.
The subject of data set [5] is nicotine-mediated antinociception (tail-flick). The data set is described as follows: Tail-flick test, blockade of nicotine-induced antinociception. It is filed as in vivo. The following applies: mice. In a few lines:
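Mice got saline or test compound 15 min before nicotine (2.5 mg/kg s.c.) and were tested 5 min after nicotine. Radiant heat was applied to the upper tail with a 10 s cutoff, and a pre-treatment control latency (2–4 s) was taken for each mouse. Blockade was scored as %MPE = [(test − control)/(10 − control)] × 100 and expressed as AD50 in mg/kg.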
For orientation: Thermal pain tests record how soon the animal reacts.

human NE transporters [h(NET)], sequence (P23975 whole entry): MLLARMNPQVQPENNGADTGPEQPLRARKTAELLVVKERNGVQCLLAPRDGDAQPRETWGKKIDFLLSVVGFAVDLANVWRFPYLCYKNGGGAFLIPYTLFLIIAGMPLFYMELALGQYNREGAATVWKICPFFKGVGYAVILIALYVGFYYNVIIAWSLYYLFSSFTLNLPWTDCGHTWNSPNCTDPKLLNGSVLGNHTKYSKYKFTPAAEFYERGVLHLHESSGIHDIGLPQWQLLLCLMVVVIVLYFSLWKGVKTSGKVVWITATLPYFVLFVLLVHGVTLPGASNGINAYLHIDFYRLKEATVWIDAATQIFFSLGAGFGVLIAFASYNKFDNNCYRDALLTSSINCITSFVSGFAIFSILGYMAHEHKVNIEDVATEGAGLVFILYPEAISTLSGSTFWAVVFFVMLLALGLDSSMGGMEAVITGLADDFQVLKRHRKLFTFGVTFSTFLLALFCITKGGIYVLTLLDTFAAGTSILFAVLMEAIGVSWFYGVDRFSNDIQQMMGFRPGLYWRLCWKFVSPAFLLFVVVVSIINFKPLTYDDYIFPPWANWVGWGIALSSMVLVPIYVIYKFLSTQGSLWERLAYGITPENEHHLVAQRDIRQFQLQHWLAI
α4β2-nAChR, sequence (P43681 29-627 limits assumed): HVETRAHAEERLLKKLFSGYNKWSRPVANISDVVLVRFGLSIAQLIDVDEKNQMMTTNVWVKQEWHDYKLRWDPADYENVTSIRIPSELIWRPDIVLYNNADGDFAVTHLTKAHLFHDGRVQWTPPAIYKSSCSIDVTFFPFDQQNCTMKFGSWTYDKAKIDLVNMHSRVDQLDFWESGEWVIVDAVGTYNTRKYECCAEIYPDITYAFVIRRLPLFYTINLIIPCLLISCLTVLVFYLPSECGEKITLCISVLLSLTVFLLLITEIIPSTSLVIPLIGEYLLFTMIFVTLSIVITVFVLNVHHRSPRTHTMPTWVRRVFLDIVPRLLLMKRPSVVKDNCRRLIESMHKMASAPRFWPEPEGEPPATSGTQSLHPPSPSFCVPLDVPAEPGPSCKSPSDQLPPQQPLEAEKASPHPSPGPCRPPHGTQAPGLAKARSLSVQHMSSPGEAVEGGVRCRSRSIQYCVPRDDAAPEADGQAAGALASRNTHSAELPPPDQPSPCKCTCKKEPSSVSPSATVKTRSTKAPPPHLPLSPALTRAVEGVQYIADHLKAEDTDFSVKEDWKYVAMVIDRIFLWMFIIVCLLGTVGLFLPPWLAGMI
α4β2-nAChR, sequence (P17787 26-502): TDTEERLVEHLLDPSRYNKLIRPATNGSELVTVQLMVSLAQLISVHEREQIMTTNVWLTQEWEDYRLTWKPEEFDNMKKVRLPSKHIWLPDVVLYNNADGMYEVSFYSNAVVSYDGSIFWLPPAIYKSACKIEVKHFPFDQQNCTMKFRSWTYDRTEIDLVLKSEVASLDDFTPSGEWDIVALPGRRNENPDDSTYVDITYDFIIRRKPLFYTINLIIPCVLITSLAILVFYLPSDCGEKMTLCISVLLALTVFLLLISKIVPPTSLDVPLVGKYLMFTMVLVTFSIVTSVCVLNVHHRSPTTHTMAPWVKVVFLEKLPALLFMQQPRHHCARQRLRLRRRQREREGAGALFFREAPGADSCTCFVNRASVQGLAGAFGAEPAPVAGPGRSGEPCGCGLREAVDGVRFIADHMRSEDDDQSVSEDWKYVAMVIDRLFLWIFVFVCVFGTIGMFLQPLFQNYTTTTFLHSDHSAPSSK

For `C[C@H]1NC(C)(C)CO[C@]1(O)c1cccc(Cl)c1` (racemic) [racemic hydroxybupropion], in data set [1], the “convulsions after i.p. administration” value is reported as “induced convulsions”.
For the compound `C[C@H]1NC(C)(C)CO[C@]1(O)c1cccc(Cl)c1` [(2R,3R)-4a, (2R,3R)-2-(3-Chlorophenyl)-3,5,5-trimethylmorpholin-2-ol, reference compound], the “extent of antagonism at all nAChR subtypes tested” value (shortened to “extent of antagonism”) in data set [2] is listed as “full antagonist”.
Take `C[C@@H]1NC(C)(C)CO[C@@]1(O)c1cccc(Cl)c1` [(2S,3S)-4a, (2S,3S)-2-(3-Chlorophenyl)-3,5,5-trimethylmorpholin-2-ol, reference compound]: the “extent of antagonism” value in data set [2] was “full antagonist”. For the same compound, the “times more potent than 2 in inhibiting NE uptake” value in data set [3] stood at 7.7 times.
Turning to `C[C@@H]1NC(C)(C)CO[C@@]1(O)c1cccc(F)c1` [Compound 4c, (2S,3S)-2-(3-Fluorophenyl)-3,5,5-trimethylmorpholin-2-ol], the “extent of antagonism” value in data set [2] is given as “block all nAChR function at an adequately high concentration”.
As to `C[C@@H]1NC(C)(C)CO[C@@]1(O)c1cccc(Br)c1` [Compound 4d, (2S,3S)-2-(3-Bromophenyl)-3,5,5-trimethylmorpholin-2-ol], in data set [4], the “selectivity for inhibition of α4β2-nAChR over NE uptake inhibition” value is reported as ~ 1.7 fold. Moreover, in data set [2], the “extent of antagonism” value was “block all nAChR function at an adequately high concentration”.
Regarding `C[C@@H]1NC(C)(C)CO[C@@]1(O)c1cccc([N+](=O)[O-])c1` [Compound 4g, (2S,3S)-2-(3-Nitrophenyl)-3,5,5-trimethylmorpholin-2-ol], the “extent of antagonism” value in data set [2] is on record as “block all nAChR function at an adequately high concentration”.
`C[C@@H]1NC(C)(C)CO[C@@]1(O)c1cccc2ccccc12` [Compound 4q, (2S,3S)-2-(Naphthalen-1-yl)-3,5,5-trimethylmorpholin-2-ol]: the “fold higher activity in the tail-flick assay than (2S,3S)-4a” value in data set [5] is ~ 5 fold.
On the same count and under the same terms, the value for `C[C@@H]1NC(C)(C)CO[C@@]1(O)c1ccc2ccccc2c1` [Compound 4r, (2S,3S)-2-(Naphthalen-2-yl)-3,5,5-trimethylmorpholin-2-ol] was ~ 5 fold.
Consider `CCC[C@@H]1NC(C)(C)CO[C@@]1(O)c1cccc(Cl)c1` [Compound 4t, (2S,3S)-2-(3-Chlorophenyl)-5,5-dimethyl-3-propyl-morpholin-2-ol], for which the “extent of antagonism” value in data set [2] is listed as “full antagonist”.

(Values after paper PMC2895766 (Journal of medicinal chemistry, 2010).)
